These compounds were tested on T47D (assay: Cytotoxicity against human T47D cells measured on day 4 by CCK8 assay). Conditions: 96 h.
Assay type: functional, cell-based
Procedure, shortened: (§1)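 Cells seeded at […], grown overnight in medium with 10% FBS at 37 °C under 5% CO2. On day 2 they were serum-starved 4 h, then exposed to graded compound concentrations. On day 4 CCK-8 was added for a further 4 h and absorbance read at 450 nm. IC50 came from a four-parameter logistic fit, mean ± SD of three experiments in triplicate.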

SMILES | IC50 [µM]
Oc1ccccc1-c1cc(-c2ccco2)cc(-c2ccccc2O)n1 | > 50
Oc1ccccc1-c1cc(-c2ccsc2)cc(-c2ccccc2O)n1 | > 50
Oc1cccc(-c2cc(-c3cccs3)cc(-c3ccccc3O)n2)c1 | > 50
Oc1ccccc1-c1cc(-c2ccccn2)cc(-c2ccccc2O)n1 | > 50
Oc1ccccc1-c1cc(-c2cccs2)cc(-c2ccccc2O)n1 | > 50
Oc1cccc(-c2cc(-c3ccoc3)cc(-c3cccc(O)c3)n2)c1 | 2.59
Oc1cccc(-c2cc(-c3cccnc3)cc(-c3cccc(O)c3)n2)c1 | > 50
Oc1cccc(-c2cc(-c3ccsc3)cc(-c3cccc(O)c3)n2)c1 | 1.51
Oc1cccc(-c2cc(-c3cccs3)cc(-c3cccc(O)c3)n2)c1 | 0.77
COc1cc([C@@H]2c3cc4c(cc3[C@@H](O[C@@H]3O[C@@H]5CO[C@@H](C)O[C@H]5[C@H](O)[C@H]3O)[C@H]3COC(=O)[C@H]23)OCO4)cc(OC)c1O [ETOPOSIDE] | 13.7
Oc1ccc(-c2cc(-c3cccnc3)cc(-c3ccccc3O)n2)cc1 | > 50
Oc1ccc(-c2cc(-c3ccccn3)cc(-c3cccc(O)c3)n2)cc1 | 0.98
Oc1ccccc1-c1cc(-c2ccoc2)cc(-c2ccccc2O)n1 | > 50
Oc1ccccc1-c1cc(-c2cccnc2)cc(-c2ccccc2O)n1 | > 50
Oc1cccc(-c2cc(-c3ccccn3)cc(-c3cccc(O)c3)n2)c1 | 1.41

The compounds below were run on DU-145 (assay: Cytotoxicity against human DU145 cells measured on day 4 by CCK8 assay). Conditions: DU-145, 96 h.
Assay type: functional, cell-based
Procedure, shortened: as §1

SMILES | IC50 [µM]
Oc1ccccc1-c1cc(-c2ccco2)cc(-c2ccccc2O)n1 | > 50
Oc1ccccc1-c1cc(-c2ccsc2)cc(-c2ccccc2O)n1 | > 50
Oc1cccc(-c2cc(-c3cccs3)cc(-c3ccccc3O)n2)c1 | 9.3
Oc1ccccc1-c1cc(-c2ccccn2)cc(-c2ccccc2O)n1 | > 50
Oc1ccccc1-c1cc(-c2cccs2)cc(-c2ccccc2O)n1 | > 50
Oc1cccc(-c2cc(-c3ccoc3)cc(-c3cccc(O)c3)n2)c1 | 1.65
Oc1cccc(-c2cc(-c3cccnc3)cc(-c3cccc(O)c3)n2)c1 | > 50
Oc1cccc(-c2cc(-c3ccsc3)cc(-c3cccc(O)c3)n2)c1 | 1.31
Oc1cccc(-c2cc(-c3cccs3)cc(-c3cccc(O)c3)n2)c1 | 1.63
COc1cc([C@@H]2c3cc4c(cc3[C@@H](O[C@@H]3O[C@@H]5CO[C@@H](C)O[C@H]5[C@H](O)[C@H]3O)[C@H]3COC(=O)[C@H]23)OCO4)cc(OC)c1O [ETOPOSIDE] | 2.09
Oc1ccc(-c2cc(-c3cccnc3)cc(-c3ccccc3O)n2)cc1 | > 50
Oc1ccc(-c2cc(-c3ccccn3)cc(-c3cccc(O)c3)n2)cc1 | 1.98
Oc1ccccc1-c1cc(-c2ccoc2)cc(-c2ccccc2O)n1 | > 50
Oc1ccccc1-c1cc(-c2cccnc2)cc(-c2ccccc2O)n1 | > 50
Oc1cccc(-c2cc(-c3ccccn3)cc(-c3cccc(O)c3)n2)c1 | 3.61

What follows are compounds tested against T1, DNA topoisomerase 1 (Homo sapiens) (UniProt P11387) (assay: Inhibition of recombinant human DNA topoisomerase-1 assessed as relaxation of supercoiled DNA pBR322 at 20 uM after 30 mins by agarose gel electrophoresis relative to control). Conditions: not given.
T1 sequence (whole entry): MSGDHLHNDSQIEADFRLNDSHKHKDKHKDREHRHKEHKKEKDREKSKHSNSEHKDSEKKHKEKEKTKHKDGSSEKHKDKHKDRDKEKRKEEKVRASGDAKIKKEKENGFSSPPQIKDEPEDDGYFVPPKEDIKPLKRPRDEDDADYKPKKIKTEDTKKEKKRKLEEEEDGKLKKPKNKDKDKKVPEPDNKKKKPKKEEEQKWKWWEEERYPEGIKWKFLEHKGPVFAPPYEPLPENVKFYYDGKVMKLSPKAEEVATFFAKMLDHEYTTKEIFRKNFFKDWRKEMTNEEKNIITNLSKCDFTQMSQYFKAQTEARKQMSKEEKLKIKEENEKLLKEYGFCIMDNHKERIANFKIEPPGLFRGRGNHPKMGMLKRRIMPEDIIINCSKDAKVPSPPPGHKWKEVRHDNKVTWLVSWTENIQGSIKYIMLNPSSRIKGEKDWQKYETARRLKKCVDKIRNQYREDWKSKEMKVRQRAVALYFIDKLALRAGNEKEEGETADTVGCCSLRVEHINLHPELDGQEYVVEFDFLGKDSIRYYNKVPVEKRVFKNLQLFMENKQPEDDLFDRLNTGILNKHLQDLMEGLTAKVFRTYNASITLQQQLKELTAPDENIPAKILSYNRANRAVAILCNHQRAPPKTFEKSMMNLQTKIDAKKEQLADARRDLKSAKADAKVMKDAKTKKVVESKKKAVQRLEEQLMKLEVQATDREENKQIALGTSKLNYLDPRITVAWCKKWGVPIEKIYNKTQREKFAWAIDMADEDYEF
Procedure, shortened: (§2)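 Relaxation assay with 100 ng pBR322 plasmid DNA and 1 unit recombinant human topo I. Buffer was 10 mM Tris–HCl pH 7.9, 150 mM NaCl, 0.1% BSA, 1 mM spermidine and 5% glycerol, incubated 37 °C for 30 min with or without compound. Products were run on a 1% agarose gel in TAE at 15 V for 7 h and stained with ethidium bromide (0.5 µg/mL) for 30 min.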

inhibition [%] | SMILES
0.2 | Oc1ccccc1-c1cc(-c2ccco2)cc(-c2ccccc2O)n1
1.5 | Oc1cccc(-c2cc(-c3cccs3)cc(-c3ccccc3O)n2)c1
0.2 | Oc1ccccc1-c1cc(-c2cccs2)cc(-c2ccccc2O)n1
2 | Oc1cccc(-c2cc(-c3ccoc3)cc(-c3cccc(O)c3)n2)c1
1.9 | Oc1cccc(-c2cc(-c3cccnc3)cc(-c3cccc(O)c3)n2)c1
4.5 | Oc1cccc(-c2cc(-c3ccsc3)cc(-c3cccc(O)c3)n2)c1
0 | Oc1cccc(-c2cc(-c3cccs3)cc(-c3cccc(O)c3)n2)c1
0 | Oc1ccc(-c2cc(-c3cccnc3)cc(-c3ccccc3O)n2)cc1
0 | Oc1ccccc1-c1cc(-c2cccnc2)cc(-c2ccccc2O)n1

The compounds below were run against DNA topoisomerase 2-alpha (Homo sapiens) (UniProt P11388) (assay: Inhibition of recombinant human DNA topoisomerase-2alpha using supercoiled pBR322 plasmid DNA as substrate at 20 uM after 30 mins by agarose gel electrophoresis relative to control). Conditions: not given.
Procedure, shortened: (§3)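 200 ng supercoiled pBR322 with 1 unit human topo II, incubated 30 min at 30 °C with or without compound in 10 mM Tris–HCl pH 7.9, 50 mM NaCl, 5 mM MgCl2, 1 mM EDTA, 1 mM ATP and 15 µg/mL BSA. Reaction was stopped with 7 mM EDTA and run on 1% agarose in TAE at 25 V. Gel was stained with ethidium bromide, visualized under UV, and supercoiled DNA quantitated densitometrically.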

Chain of DNA topoisomerase 2-alpha (Homo sapiens) (P11388 whole entry): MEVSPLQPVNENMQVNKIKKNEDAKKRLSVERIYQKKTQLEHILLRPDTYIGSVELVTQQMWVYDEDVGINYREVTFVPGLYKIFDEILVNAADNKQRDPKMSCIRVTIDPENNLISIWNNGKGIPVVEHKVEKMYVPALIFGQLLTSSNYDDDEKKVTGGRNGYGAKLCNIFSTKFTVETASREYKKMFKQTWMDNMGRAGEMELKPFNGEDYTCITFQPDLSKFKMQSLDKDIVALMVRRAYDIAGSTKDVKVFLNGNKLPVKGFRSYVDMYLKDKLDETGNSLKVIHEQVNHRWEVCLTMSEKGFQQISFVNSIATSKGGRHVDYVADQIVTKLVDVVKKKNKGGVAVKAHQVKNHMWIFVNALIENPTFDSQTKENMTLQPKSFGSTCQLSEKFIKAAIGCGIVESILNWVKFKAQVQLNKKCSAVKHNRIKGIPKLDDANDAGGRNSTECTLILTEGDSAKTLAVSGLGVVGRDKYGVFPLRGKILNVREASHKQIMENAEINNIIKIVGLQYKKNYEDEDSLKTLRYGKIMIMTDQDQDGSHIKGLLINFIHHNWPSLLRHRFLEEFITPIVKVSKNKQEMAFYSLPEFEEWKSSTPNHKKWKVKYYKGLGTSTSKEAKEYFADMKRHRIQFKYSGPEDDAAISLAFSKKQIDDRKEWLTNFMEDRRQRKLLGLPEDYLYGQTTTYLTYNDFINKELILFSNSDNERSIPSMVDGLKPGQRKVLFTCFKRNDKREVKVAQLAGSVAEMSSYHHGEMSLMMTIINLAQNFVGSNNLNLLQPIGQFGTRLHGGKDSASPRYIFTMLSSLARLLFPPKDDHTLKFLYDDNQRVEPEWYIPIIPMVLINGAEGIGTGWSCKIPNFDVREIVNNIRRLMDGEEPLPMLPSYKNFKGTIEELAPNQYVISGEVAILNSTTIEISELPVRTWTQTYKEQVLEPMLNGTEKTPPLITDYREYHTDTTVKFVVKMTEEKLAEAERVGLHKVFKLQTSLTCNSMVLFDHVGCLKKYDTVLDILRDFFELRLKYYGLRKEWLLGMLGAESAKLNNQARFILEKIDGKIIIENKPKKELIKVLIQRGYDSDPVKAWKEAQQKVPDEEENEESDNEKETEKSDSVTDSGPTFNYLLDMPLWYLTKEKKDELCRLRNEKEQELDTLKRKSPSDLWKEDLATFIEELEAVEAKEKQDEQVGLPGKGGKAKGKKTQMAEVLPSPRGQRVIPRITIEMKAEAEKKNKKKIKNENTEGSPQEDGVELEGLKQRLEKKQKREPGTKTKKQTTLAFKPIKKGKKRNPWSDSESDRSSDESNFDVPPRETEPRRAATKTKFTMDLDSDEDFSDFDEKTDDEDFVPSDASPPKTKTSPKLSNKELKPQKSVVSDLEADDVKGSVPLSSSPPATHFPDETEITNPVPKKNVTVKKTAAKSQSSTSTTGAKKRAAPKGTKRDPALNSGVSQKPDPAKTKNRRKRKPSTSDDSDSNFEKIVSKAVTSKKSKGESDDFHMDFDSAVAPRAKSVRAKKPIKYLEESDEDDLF

inhibition [%] | SMILES
13.3 | Oc1ccccc1-c1cc(-c2ccco2)cc(-c2ccccc2O)n1
4.7 | Oc1ccccc1-c1cc(-c2ccsc2)cc(-c2ccccc2O)n1
12.1 | Oc1cccc(-c2cc(-c3cccs3)cc(-c3ccccc3O)n2)c1
4.3 | Oc1ccccc1-c1cc(-c2ccccn2)cc(-c2ccccc2O)n1
10.8 | Oc1ccccc1-c1cc(-c2cccs2)cc(-c2ccccc2O)n1
23 | Oc1cccc(-c2cc(-c3ccsc3)cc(-c3cccc(O)c3)n2)c1
22.3 | Oc1cccc(-c2cc(-c3cccs3)cc(-c3cccc(O)c3)n2)c1
4.3 | Oc1cccc(-c2cc(-c3ccccn3)cc(-c3cccc(O)c3)n2)c1

The compounds below were run against T1, DNA topoisomerase 1 (Homo sapiens) (assay: Inhibition of recombinant human DNA topoisomerase-1 assessed as relaxation of supercoiled DNA pBR322 at 100 uM after 30 mins by agarose gel electrophoresis relative to control). Conditions: not given.
Procedure, shortened: as §2

inhibition [%] | SMILES
89.1 | Oc1ccccc1-c1cc(-c2ccco2)cc(-c2ccccc2O)n1
0 | Oc1ccccc1-c1cc(-c2ccsc2)cc(-c2ccccc2O)n1
83.2 | Oc1cccc(-c2cc(-c3cccs3)cc(-c3ccccc3O)n2)c1
0.8 | Oc1ccccc1-c1cc(-c2ccccn2)cc(-c2ccccc2O)n1
77.2 | Oc1ccccc1-c1cc(-c2cccs2)cc(-c2ccccc2O)n1
44.2 | Oc1cccc(-c2cc(-c3ccoc3)cc(-c3cccc(O)c3)n2)c1
2.1 | Oc1cccc(-c2cc(-c3cccnc3)cc(-c3cccc(O)c3)n2)c1
59.2 | Oc1cccc(-c2cc(-c3ccsc3)cc(-c3cccc(O)c3)n2)c1
91.7 | Oc1cccc(-c2cc(-c3cccs3)cc(-c3cccc(O)c3)n2)c1
1.5 | Oc1ccc(-c2cc(-c3cccnc3)cc(-c3ccccc3O)n2)cc1
2.4 | Oc1ccc(-c2cc(-c3ccccn3)cc(-c3cccc(O)c3)n2)cc1
1 | Oc1ccccc1-c1cc(-c2ccoc2)cc(-c2ccccc2O)n1
66.4 | Oc1ccccc1-c1cc(-c2cccnc2)cc(-c2ccccc2O)n1
8.3 | Oc1cccc(-c2cc(-c3ccccn3)cc(-c3cccc(O)c3)n2)c1

The compounds below were run against DNA topoisomerase 2-alpha (Homo sapiens) (UniProt P11388) (assay: Inhibition of recombinant human DNA topoisomerase-2alpha using supercoiled pBR322 plasmid DNA as substrate at 100 uM after 30 mins by agarose gel electrophoresis relative to control). Conditions: not given.
Procedure, shortened: as §3

inhibition [%] | SMILES
52.2 | Oc1ccccc1-c1cc(-c2ccco2)cc(-c2ccccc2O)n1
84.5 | Oc1ccccc1-c1cc(-c2ccsc2)cc(-c2ccccc2O)n1
78.1 | Oc1cccc(-c2cc(-c3cccs3)cc(-c3ccccc3O)n2)c1
65.5 | Oc1ccccc1-c1cc(-c2ccccn2)cc(-c2ccccc2O)n1
55.9 | Oc1ccccc1-c1cc(-c2cccs2)cc(-c2ccccc2O)n1
7.3 | Oc1cccc(-c2cc(-c3ccoc3)cc(-c3cccc(O)c3)n2)c1
11.2 | Oc1cccc(-c2cc(-c3cccnc3)cc(-c3cccc(O)c3)n2)c1
88.1 | Oc1cccc(-c2cc(-c3ccsc3)cc(-c3cccc(O)c3)n2)c1
78.3 | Oc1cccc(-c2cc(-c3cccs3)cc(-c3cccc(O)c3)n2)c1
8.3 | Oc1ccc(-c2cc(-c3cccnc3)cc(-c3ccccc3O)n2)cc1
11.9 | Oc1ccc(-c2cc(-c3ccccn3)cc(-c3cccc(O)c3)n2)cc1
12.2 | Oc1ccccc1-c1cc(-c2ccoc2)cc(-c2ccccc2O)n1
5.2 | Oc1ccccc1-c1cc(-c2cccnc2)cc(-c2ccccc2O)n1
52.2 | Oc1cccc(-c2cc(-c3ccccn3)cc(-c3cccc(O)c3)n2)c1

The compounds below were run on HCT-15 (assay: Cytotoxicity against human HCT15 cells measured on day 4 by CCK8 assay). Conditions: HCT-15, 96 h.
Assay type: functional, cell-based
Procedure, shortened: as §1

SMILES | IC50 [µM]
Oc1ccccc1-c1cc(-c2ccco2)cc(-c2ccccc2O)n1 | > 50
Oc1ccccc1-c1cc(-c2ccsc2)cc(-c2ccccc2O)n1 | > 50
Oc1cccc(-c2cc(-c3cccs3)cc(-c3ccccc3O)n2)c1 | > 50
Oc1ccccc1-c1cc(-c2ccccn2)cc(-c2ccccc2O)n1 | > 50
Oc1ccccc1-c1cc(-c2cccs2)cc(-c2ccccc2O)n1 | > 50
Oc1cccc(-c2cc(-c3ccoc3)cc(-c3cccc(O)c3)n2)c1 | 1.02
Oc1cccc(-c2cc(-c3cccnc3)cc(-c3cccc(O)c3)n2)c1 | > 50
Oc1cccc(-c2cc(-c3ccsc3)cc(-c3cccc(O)c3)n2)c1 | 1.63
Oc1cccc(-c2cc(-c3cccs3)cc(-c3cccc(O)c3)n2)c1 | 3.48
COc1cc([C@@H]2c3cc4c(cc3[C@@H](O[C@@H]3O[C@@H]5CO[C@@H](C)O[C@H]5[C@H](O)[C@H]3O)[C@H]3COC(=O)[C@H]23)OCO4)cc(OC)c1O [ETOPOSIDE] | 18.9
Oc1ccc(-c2cc(-c3cccnc3)cc(-c3ccccc3O)n2)cc1 | > 50
Oc1ccc(-c2cc(-c3ccccn3)cc(-c3cccc(O)c3)n2)cc1 | > 50
Oc1ccccc1-c1cc(-c2ccoc2)cc(-c2ccccc2O)n1 | > 50
Oc1ccccc1-c1cc(-c2cccnc2)cc(-c2ccccc2O)n1 | > 50
Oc1cccc(-c2cc(-c3ccccn3)cc(-c3cccc(O)c3)n2)c1 | 3.51

The compounds below were run on HeLa (assay: Cytotoxicity against human HeLa cells measured on day 4 by CCK8 assay). Conditions: 96 h.
Assay type: functional, cell-based
Procedure, shortened: as §1

SMILES | IC50 [µM]
Oc1ccccc1-c1cc(-c2ccco2)cc(-c2ccccc2O)n1 | > 50
Oc1ccccc1-c1cc(-c2ccsc2)cc(-c2ccccc2O)n1 | > 50
Oc1cccc(-c2cc(-c3cccs3)cc(-c3ccccc3O)n2)c1 | > 50
Oc1ccccc1-c1cc(-c2ccccn2)cc(-c2ccccc2O)n1 | > 50
Oc1ccccc1-c1cc(-c2cccs2)cc(-c2ccccc2O)n1 | > 50
Oc1cccc(-c2cc(-c3ccoc3)cc(-c3cccc(O)c3)n2)c1 | 4.63
Oc1cccc(-c2cc(-c3cccnc3)cc(-c3cccc(O)c3)n2)c1 | > 50
Oc1cccc(-c2cc(-c3ccsc3)cc(-c3cccc(O)c3)n2)c1 | 16.6
Oc1cccc(-c2cc(-c3cccs3)cc(-c3cccc(O)c3)n2)c1 | 1.69
COc1cc([C@@H]2c3cc4c(cc3[C@@H](O[C@@H]3O[C@@H]5CO[C@@H](C)O[C@H]5[C@H](O)[C@H]3O)[C@H]3COC(=O)[C@H]23)OCO4)cc(OC)c1O [ETOPOSIDE] | 7.32
Oc1ccc(-c2cc(-c3cccnc3)cc(-c3ccccc3O)n2)cc1 | > 50
Oc1ccc(-c2cc(-c3ccccn3)cc(-c3cccc(O)c3)n2)cc1 | 1.93
Oc1ccccc1-c1cc(-c2ccoc2)cc(-c2ccccc2O)n1 | > 50
Oc1ccccc1-c1cc(-c2cccnc2)cc(-c2ccccc2O)n1 | > 50
Oc1cccc(-c2cc(-c3ccccn3)cc(-c3cccc(O)c3)n2)c1 | 6.5
